Reference: ChEMBL document CHEMBL1130159, “Chlorogenic acid and synthetic chlorogenic acid derivatives: novel inhibitors of hepatic glucose-6-phosphate translocase” (J Med Chem, 1997)

Columns and labels:
[1] = Inhibition glucose-6-phosphate hydrolysis in highly intact microsomal preparations obtained from livers of 20-h fasted rats.; assay type: functional, microsomes, Rattus norvegicus, Liver, Microsome
How it was run: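 Male Wistar rats (160-180 g), fasted 20 h; liver microsomes by differential centrifugation, intactness usually above 97% (1 mM mannose 6-phosphate). 100 μg protein, 1 mM glucose 6-phosphate, 250 mM sucrose/50 mM HEPES pH 7.0, 10 min, 22 °C, compound 0.1-1000 μM (MeOH stock). Phosphate read at 630 nm, background-corrected; IC50 by nonlinear least-squares; at least two experiments.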

Rattus norvegicus [2] = organism: Rattus norvegicus; experiment: Percent inhibition against glucose-6-phosphate hydrolysis in highly intact microsomal preparations obtained from livers of 20-h fasted rats at 1 mM; assay type: functional, microsomes; settings: Liver, Microsome
How it was run: (§1)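 Intact microsomes from 20-h-fasted male Wistar rat liver; 100 μg protein incubated 10 min at 22 °C with 1 mM glucose 6-phosphate in pH 7.0 sucrose/HEPES buffer, ≤1.25% methanol. Released phosphate measured colorimetrically at 630 nm after background subtraction. Percent inhibition versus vehicle control; representative of at least two independent experiments.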

Rattus norvegicus [3] = organism: Rattus norvegicus; experiment: Percent inhibition against glucose-6-phosphate hydrolysis in highly intact microsomal preparations obtained from livers of 20-h fasted rats at 0.23 mM; assay type: functional, microsomes; settings: Liver, Microsome; how it was run: as §1
Rattus norvegicus [4] = organism: Rattus norvegicus; experiment: Percent inhibition against glucose-6-phosphate hydrolysis in highly intact microsomal preparations obtained from livers of 20-h fasted rats at 0.25 mM; assay type: functional, microsomes; settings: Liver, Microsome; how it was run: as §1

| Compound | IC50 [1] [µM] | also measured |
| --- | --- | --- |
| O=C(/C=C/c1ccsc1)O[C@@H]1C[C@](O)(C(=O)O)C[C@@H](O)[C@H]1O | 380 |  |
| O=C(/C=C/c1ccc(O)cc1)O[C@@H]1C[C@](OCCCc2ccc(Cl)cc2)(C(=O)O)C[C@@H](O)[C@H]1O | 2.5 |  |
| COc1cccc(CO[C@@]2(C(=O)O)C[C@@H](O)[C@@H](O)[C@H](OC(=O)/C=C/c3ccc(O)cc3)C2)c1 | 47 |  |
| COC(=O)[C@]1(O)C[C@@H](O)[C@@H](O)[C@H](OC(=O)/C=C/c2ccc(O)c(O)c2)C1 |  | inhibition (Rattus norvegicus [2]): 50% |
| CCO[C@@]1(C(=O)O)C[C@@H](O)[C@@H](O)[C@H](OC(=O)/C=C/c2ccc(O)cc2)C1 |  | inhibition (Rattus norvegicus [2]): 38% |
| O=C(/C=C/c1ccc(O)cc1)O[C@@H]1C[C@](OCc2ccccc2)(C(=O)O)C[C@@H](O)[C@H]1O | 190 |  |
| O=C(COc1ccccc1)O[C@@H]1C[C@](OCCCc2ccc(Cl)cc2)(C(=O)O)C[C@@H](O)[C@H]1O | 12 |  |
| O=C(/C=C/c1ccc(O)c(O)c1)O[C@@H]1C[C@](O)(C(=O)O)C[C@@H](O)[C@H]1O [CHLOROGENIC ACID] | 230 |  |
| O=C(CCc1ccc(O)c(O)c1)O[C@@H]1C[C@](O)(C(=O)O)C[C@@H](O)[C@H]1O | 680 |  |
| O=C(/C=C/c1ccc(O)cc1)O[C@@H]1C[C@](OCCCCc2ccc(Cl)cc2)(C(=O)O)C[C@@H](O)[C@H]1O | 85 |  |
| O=C(/C=C/c1ccc(O)cc1)O[C@@H]1C[C@](OCc2ccc(-c3ccccc3)cc2)(C(=O)O)C[C@@H](O)[C@H]1O | 21 |  |
| O=C(/C=C/c1ccc(O)cc1)O[C@@H]1C[C@H](C(=O)O)C[C@@H](O)[C@H]1O |  | inhibition (Rattus norvegicus [3]): 50% |
| O=C(/C=C/c1ccc(O)c(O)c1O)O[C@@H]1C[C@](O)(C(=O)O)C[C@@H](O)[C@H]1O | 310 |  |
| C=Cc1ccc(C(=O)O[C@@H]2C[C@](OCCCc3ccc(Cl)cc3)(C(=O)O)C[C@@H](O)[C@H]2O)cc1 | 1.3 |  |
| O=C(/C=C/c1ccc(O)c(O)c1)O[C@@H]1C[C@@](O)(C(=O)O)[C@H](O)[C@@H](O)[C@H]1O |  | inhibition (Rattus norvegicus [2]): 10% |
| O=C(O[C@@H]1C[C@](OCCCc2ccc(Cl)cc2)(C(=O)O)C[C@@H](O)[C@H]1O)C1CCCCC1 | 8.9 |  |
| O=C(/C=C/c1ccc(O)cc1)O[C@@H]1C[C@H](C(=O)O)CC[C@H]1O |  | inhibition (Rattus norvegicus [2]): 20% |
| O=C(/C=C/c1ccc(O)cc1)O[C@@H]1CC(C(=O)O)=C[C@@H](O)[C@H]1O |  | inhibition (Rattus norvegicus [4]): 50% |
| C#CCO[C@@]1(C(=O)O)C[C@@H](O)[C@@H](O)[C@H](OC(=O)/C=C/c2ccc(O)cc2)C1 | 230 |  |
| CC(C)CCC(=O)O[C@@H]1C[C@](OCCCc2ccc(Cl)cc2)(C(=O)O)C[C@@H](O)[C@H]1O | 41 |  |
| CO[C@@]1(C(=O)O)C[C@@H](O)[C@@H](O)[C@H](OC(=O)/C=C/c2ccc(O)cc2)C1 | 280 |  |
| O=C(/C=C/c1cccnc1)O[C@@H]1C[C@](O)(C(=O)O)C[C@@H](O)[C@H]1O | > 1000 |  |
| O=C(/C=C/c1ccc(O)cc1)O[C@@H]1C[C@](O)(C(=O)O)C[C@@H](O)[C@H]1O | 250 |  |
| O=C(/C=C/c1ccc(O)cc1)O[C@@H]1C[C@](O)(C(=O)O)[C@@H](O)[C@@H](O)[C@H]1O |  | inhibition (Rattus norvegicus [2]): 30% |
| O=C(/C=C/c1ccc(O)cc1)O[C@@H]1C[C@](OCc2cccs2)(C(=O)O)C[C@@H](O)[C@H]1O | 110 |  |
| O=C(O[C@@H]1C[C@](OCCCc2ccc(Cl)cc2)(C(=O)O)C[C@@H](O)[C@H]1O)c1snnc1-c1ccccc1 | 4.5 |  |
| O=C(/C=C/c1ccc(O)cc1)N[C@@H]1CC(C(=O)O)=C[C@@H](O)[C@H]1O |  | inhibition (Rattus norvegicus [2]): 15% |
| O=C(/C=C/c1ccc(O)cc1)O[C@@H]1C[C@](OCCCc2ccccc2)(C(=O)O)C[C@@H](O)[C@H]1O | 31 |  |
